Source: article PMC3620022 (Molecular cancer therapeutics, 2012)
Changes are numbered by the printed parent chain. “And” between values parts separate entries of the source, which are not always exact repeats. Equal values may be shown once.

What was measured:
[1] = biological target: T1, recombinant GAC (residues 128-603) (Mus musculus, UniProt D3Z7P3); experiment: Recombinant GAC two-step glutaminase assay; assay type: biochemical; conditions: for inhibition of phosphate-activated enzyme: GAC activated by inorganic phosphate before inhibitor
T1 sequence (D3Z7P3 128-603 isoform D3Z7P3-2): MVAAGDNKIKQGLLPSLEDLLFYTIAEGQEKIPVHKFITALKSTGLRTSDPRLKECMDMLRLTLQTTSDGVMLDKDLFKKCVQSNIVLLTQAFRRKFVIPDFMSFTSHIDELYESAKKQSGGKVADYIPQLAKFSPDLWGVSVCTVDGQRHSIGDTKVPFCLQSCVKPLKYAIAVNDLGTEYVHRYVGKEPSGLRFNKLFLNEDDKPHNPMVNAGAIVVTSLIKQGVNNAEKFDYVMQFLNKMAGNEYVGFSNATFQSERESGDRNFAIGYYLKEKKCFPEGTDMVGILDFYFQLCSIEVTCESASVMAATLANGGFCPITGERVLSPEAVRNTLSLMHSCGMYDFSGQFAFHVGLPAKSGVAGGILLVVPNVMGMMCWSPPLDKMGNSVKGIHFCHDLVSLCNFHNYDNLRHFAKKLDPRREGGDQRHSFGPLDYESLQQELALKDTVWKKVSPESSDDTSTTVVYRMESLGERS

[2] = biological target: T2, full-length wild-type GAC (Δ72 GAC) (Mus musculus, UniProt D3Z7P3); experiment: Recombinant protein assay with full-length wild-type GAC; assay type: biochemical
T2 sequence (D3Z7P3 72-603 isoform D3Z7P3-2): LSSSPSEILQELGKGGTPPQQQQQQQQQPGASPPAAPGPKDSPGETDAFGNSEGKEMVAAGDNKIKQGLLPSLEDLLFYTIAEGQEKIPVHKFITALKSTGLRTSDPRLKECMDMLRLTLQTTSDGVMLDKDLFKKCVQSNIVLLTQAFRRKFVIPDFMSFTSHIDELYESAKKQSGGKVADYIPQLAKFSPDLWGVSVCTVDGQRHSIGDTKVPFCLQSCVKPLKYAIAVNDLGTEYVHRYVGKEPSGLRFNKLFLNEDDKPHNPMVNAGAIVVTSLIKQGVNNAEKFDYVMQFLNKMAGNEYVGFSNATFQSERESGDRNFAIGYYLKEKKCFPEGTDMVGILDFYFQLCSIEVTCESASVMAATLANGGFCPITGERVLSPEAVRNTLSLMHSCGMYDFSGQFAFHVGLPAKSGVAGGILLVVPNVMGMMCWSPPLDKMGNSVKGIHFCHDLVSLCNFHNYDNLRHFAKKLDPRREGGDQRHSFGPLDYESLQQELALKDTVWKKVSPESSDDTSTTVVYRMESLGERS
Summary of the method: (§1)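 Mouse GAC residues 72-603 in pET28a, wild type or site-directed mutant. Inhibitor in DMSO mixed with 50 nM enzyme and 21 mM glutamine in pH 8.6 Tris-acetate, then inorganic phosphate (136 mM) added; 10 min at 37°C; acid quench. Glutamate read by glutamate dehydrogenase/NAD coupling, A340 after 45 min room temperature against NAD-free blank; duplicates. IC50 from fixed-slope inhibitor curve fit.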

[3] = biological target: T3, R539L GAC mutant (Mus musculus, UniProt D3Z7P3, R539L); experiment: Recombinant protein assay with R539L GAC mutant; assay type: biochemical; conditions: concentrations up to 50 μM
T3 sequence (D3Z7P3 72-603 isoform D3Z7P3-2 R539L): T2 sequence (D3Z7P3 72-603 isoform D3Z7P3-2) with R468L
Summary of the method: as §1

[4] = biological target: T4, F532L GAC mutant (Mus musculus, UniProt D3Z7P3, F532L); experiment: Recombinant protein assay with F532L GAC mutant; assay type: biochemical; conditions: concentrations up to 50 μM
T4 sequence (D3Z7P3 72-603 isoform D3Z7P3-2 F532L): T2 sequence (D3Z7P3 72-603 isoform D3Z7P3-2) with F461L
Summary of the method: as §1

[5] = test system: MDA-MB-231 cells; experiment: MDA-MB-231 cell proliferation assay; assay type: cell-based, human

| Compound | inhibition at 10 µM [1] [%] | inhibition at 25 µM [1] [%] | inhibition at 50 µM [1] [%] | inhibition of phosphate-activated enzyme [1] | IC50 ([1]; IC50, GAC 50 nM, glutamine 21 mM, phosphate 136 mM, 10 min, fixed slope inhibitor model, shorter GAC construct) | IC50 [2] [µM] | inhibition of mutant [3] | inhibition of mutant [4] | IC50 ([5]; Homo sapiens, MDA-MB-231) [µM] | IC50 ([5]; MDA-MB-231 cell proliferation) [µM] |
| --- | --- | --- | --- | --- | --- | --- | --- | --- | --- | --- |
| CN(C)c1ccc(C2Nc3ccc4ccccc4c3C3=C2C(=O)CC(C)(C)C3)cc1Br (centres unmarked) [compound 968, 5-(3-bromo-4-(dimethylamino)phenyl)-2,2-dimethyl-2,3,5,6-tetrahydrobenzo[a]phenanthridin-4(1H)-one] | 21 ± 5 | 94 ± 1 | 95 ± 1 | unable to inhibit the phosphate-activated enzyme | 9.3 µM and ~10 µM | 19 | detectable inhibition was not observed | detectable inhibition was not observed | 4.2 | – |
| O=C(Cc1ccccc1)Nc1nnc(CCSCCc2nnc(NC(=O)Cc3ccccc3)s2)s1 [BPTES, reference compound] | – | – | – | able to do so | – | – | – | – | – | 3 |
